Compound activity from PubChem BioAssay.
MrgX1 allo act = allosterically activates human MrgX1 receptor signaling; Q96LB2; MrgX1-HEK293, Fluo-4 calcium flux, FDSS; hits give high values; B-score at 10 µM; actives 0.63% (n = 310,000);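 active = plate-corrected calcium response at least 3 library SD above typical, normal starting fluorescence, not activating the receptor alone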;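 also: compound read alongside a low EC10 to EC30 dose of BAM8-22 agonist; peak minus trough fluorescence over baseline measured at the second addition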
Target sequence (Q96LB2 whole entry, looked up): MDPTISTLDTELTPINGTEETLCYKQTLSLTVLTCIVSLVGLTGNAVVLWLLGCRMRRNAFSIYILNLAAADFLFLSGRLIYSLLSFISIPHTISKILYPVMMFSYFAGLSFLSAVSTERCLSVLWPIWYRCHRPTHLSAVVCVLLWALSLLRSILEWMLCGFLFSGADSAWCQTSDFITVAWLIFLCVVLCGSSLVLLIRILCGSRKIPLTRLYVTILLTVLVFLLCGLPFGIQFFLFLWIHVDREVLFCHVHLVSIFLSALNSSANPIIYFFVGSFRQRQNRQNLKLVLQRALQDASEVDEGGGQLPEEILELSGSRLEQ
MrgX1 ag = agonists of human MrgX1 receptor; MrgX1-HEK293 cells, Fluo-4 calcium fluorescence, agonist mode; hits give high values; B-score at 10 µM; actives 0.44% (n = 310,000); AID 588627;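 active = calcium response B-score plate-corrected fluorescence ratio at least 3 library SD, with starting fluorescence B-score inside 5 SD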
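Assay system: stable human MrgX1 HEK293 cell line. Quantity: 15,000 cells per well. Schedule: cells plated overnight, dye loaded 0.5 h 37 °C, 0.5 h room temperature. Detection: Fluo-4 NW calcium-flux fluorescence, kinetic read. Read-out basis: peak-minus-minimum fluorescence over baseline, converted to B scores. Control set: positive and negative control wells on each plate.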
RGS4 block = inhibitors of human RGS4; AID 463165; HEK293 M3R/RGS4 inducible, Fluo-4 calcium flux; hits give high values; triggered by carbachol at its EC20; B-score at 10 µM; actives 0.45% (n = 310,000);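 active = B-score, a plate-corrected calcium signal, over three deviations above library mean, with baseline fluorescence within five deviations of library mean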;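 also: RGS4 expression induced by doxycycline in cells with stable M3 receptor; B-score is computed from the integrated fluorescence ratio over baseline after carbachol; higher B-score means a larger calcium signal and so more RGS4 inhibition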
MrgX1 antagonist = antagonists of human MrgX1 receptor; B-score at 10 µM; actives 1.3% (n = 310,000); MRGX1-HEK293 calcium flux, Fluo-4, BAM8-22 antagonism; hits give low values; Q96LB2;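 active = calcium-response B-score plate-corrected more than 3 library SD below zero, starting fluorescence within 5 deviations, no agonist response on first addition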;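 also: peak minus trough fluorescence over baseline after final BAM8-22 challenge near maximal dose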
RGS4 act = potentiators or activators of RGS4; HEK293 M3R/inducible RGS4, carbachol calcium flux Fluo4; hits give low values; AID 463111; actives 0.92% (n = 310,000); B-score at 10 µM;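 active = B-score of the integrated calcium signal more than 4 SD below the library mean, with starting fluorescence not abnormally high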;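 also: negative B-score means reduced calcium response which marks RGS4 activation or potentiation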
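Detection: kinetic calcium fluorescence imaging with Fluo4-AM dye, 2 µM / Material: HEK293 cells with stable M3R and inducible RGS4 / Schedule: recording 10 s baseline at 1 Hz, 100 s post-agonist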
The depositor's hits bear a star; i = inactive; . = no result given. In the library only some 3.5% were active in any assay of this set; here they are far more common.

SMILES	MrgX1 allo act	MrgX1 ag	RGS4 block	MrgX1 antagonist	RGS4 act
O=C(Nc1ccccc1-c1nnc(SCc2ccccc2)o1)c1ccccc1	i	i	i	i	-7.4*
CC(C)c1ccc(/C=C/c2[nH]c(=O)[nH]c(=O)c2[N+](=O)[O-])cc1	i	i	i	i	i
Oc1ccccc1/C=N/n1cnn(Cc2ccccc2Cl)c1=S	i	i	i	-6.1*	i
Cc1ccc(-c2c(C(=O)N/N=C/c3ccsc3)nnn2-c2nonc2N)cc1	i	i	i	i	i
O=C(CNC(=O)c1cccs1)OCC(=O)c1ccccc1	i	i	i	i	i
O=C(NCc1ccc2c(c1)OCO2)c1cc([N+](=O)[O-])ccc1N1CCCCC1	i	i	i	i	-7.4*
CCCn1c(O)c(N=NC(=O)CNC(=O)c2ccncc2)c2ccccc21	i	i	i	i	i
Cc1cc(Br)ccc1OCCOCCN1CCCC1	i	i	i	i	i
Cc1ccc(N2C(=O)CC(Cc3ccc(Cl)cc3)C2=O)cc1 (configuration not stated)	i	i	i	i	i
Cc1nnsc1C(=O)N/N=C/c1ccc(OC(F)(F)F)cc1	i	i	i	i	i
NC(=O)c1cc2cc(Cl)ccc2oc1=Nc1cccc(C(F)(F)F)c1	i	i	i	i	i
COc1ccc([N+](=O)[O-])cc1NC(=O)C1CCCN1S(=O)(=O)c1cccs1 (configuration not stated)	i	i	i	i	i
CCCN1C(=O)c2cc(C(=O)Nc3ccccc3OC)ccc2C1Nc1ccccc1OC (configuration not stated)	i	i	i	i	-7.2*
CCOc1ccc(S(=O)(=O)N2CCCC(C(=O)N3CCN(CC)CC3)C2)cc1Cl (configuration not stated)	i	i	i	i	i
Cc1ccc(C(C)C)c(OCc2nn(CC(=O)c3ccc(Cl)cc3)c3[n+]2CCCCC3)c1	i	i	i	i	-7.4*
CCOc1cc(CNCCSc2nnnn2C)cc(Br)c1OCc1ccccc1F	i	i	i	-4.7*	i
CCOc1cccc2c1OC(c1cc(OC)c(OC)c(OC)c1)N1N=C(c3ccc(C)o3)CC21 (configuration not stated)	i	i	i	-5.8*	i
CCn1cc(CNC(=S)Nc2cccc(Cl)c2C)cn1	i	i	i	i	i
O=C(Nc1cccc(Cl)c1)C1C2CCC3C(CCC21)C3(Cl)Cl (configuration not stated)	i	i	i	i	-7.5*
Cc1onc(-c2ccccc2)c1C(=O)Nc1ncc([N+](=O)[O-])s1	i	i	i	-4.5*	i
COC(=O)c1sc(N)c(C(=O)OC)c1COC(=O)C12CC3CC(CC(O)(C3)C1)C2	i	i	i	i	i
O=C(CC(Cc1ccccc1)C(=O)O)Nc1ccc(Cl)c(Cl)c1 (configuration not stated)	i	i	i	i	i
Cc1ccc(OCCCCN2CCC(C)CC2)cc1	i	i	i	i	-7.2*
COCCNC(=O)C1CC2Cn3c(nc4cc(C)c(C)cc43)C2N1C (configuration not stated)	i	i	i	i	i
CCNC(=S)N/N=C/c1ccc(OCc2ccc(C(=O)OC)cc2)cc1	i	i	i	-4.7*	i
SMILES	MrgX1 allo act	MrgX1 ag	RGS4 block	MrgX1 antagonist	RGS4 act
N#CCC(N)=C(C#N)C#N	i	i	i	-7.2*	i
COC(=O)C(=Cc1ccccc1[N+](=O)[O-])C(=O)OC	i	50*	i	i	i
CC1CCN(CCCCOc2cccc(Br)c2)CC1	i	i	i	i	-7*
CN(C)c1ccc(NC(=O)C[n+]2ccccc2)cc1	i	i	i	i	i
O=C(Cc1ccc(F)cc1)Nc1c(C(=O)N2CCN(c3ncccn3)CC2)oc2ccccc12	i	i	i	i	i
O=S(=O)(NCc1csc(-c2cccs2)n1)c1ccc(Cl)cc1	i	i	i	i	i
